How the values were obtained:
[1] = tested on: OVCAR8-RFP cells xenografted IP; assay: OVCAR8-RFP IP xenograft; assay type: in vivo, mouse; details: for tumor burden: compared to DMSO
OVCAR3 = assay: Cell viability assay; assay type: cell-based, human; details: OVCAR3, 72 h, average
Outline: (§1)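 RPMI1640 (OVCAR3, OVCAR4, MDA-MB-435) or DMEM (OVCAR8, MDA-MB-231) was used, with 10% FBS and penicillin/streptomycin. Cells were STR-validated and kept below 20 passages. Cells were plated at 5000 per well overnight, then given test compound at final 0.95–250 nM (nine levels, 0.5% DMSO) for 72 h at 37 °C. Viability was read by CellTiter-Blue absorbance, and IC50 was taken relative to DMSO. Paclitaxel (0.39–100 nM) was the control, with three biological replicates.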

MDA-MB-435 = assay: Cell viability assay; assay type: cell-based, human; details: MDA-MB-435, 72 h, average
Outline: as §1

MDA-MB-231 = assay: Cell viability assay; assay type: cell-based, human; details: MDA-MB-231, 72 h, average
Outline: as §1

OVCAR4 [2] = assay: Cell viability assay; assay type: cell-based, human
Outline: as §1

OVCAR8 [3] = assay: Cell viability assay; assay type: cell-based, human
Outline: as §1

OVCAR8 spheroids = assay: Spheroid viability assay; assay type: cell-based, human; details: read-out: IC50, spheroid viability, 7 days
Outline: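 OVCAR8 cells (5000 in 80 μL medium per well) were formed into spheroids in ultra-low-attachment round-bottom wells. Spheroids were treated for 7 days with test compound, DMSO vehicle or paclitaxel control. Viability was measured with CellTiter-Glo after 30 min shaking for lysis, read as luminescence. Dose–response curves were normalized to vehicle to give IC50. Data are mean ± SEM from three biological replicates.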

OVCAR4 [4] = assay: 2D foci assay; assay type: cell-based, human; details: OVCAR4, 50 nM for 8 h, two weeks colony formation, relative to vehicle
Outline: (§2)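 Cells were seeded at 200 per 60 mm dish and left to attach overnight. They were then exposed for 8 h to test compound (50 nM), DMSO vehicle or paclitaxel (10 nM). Medium was replaced and cells grew drug-free for about two weeks (15 days). Colonies were fixed in 4% paraformaldehyde, stained with 0.05% crystal violet, imaged and counted. There were three biological replicates, compared with vehicle by Dunnett's test.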

OVCAR8 [5] = assay: 2D foci assay; assay type: cell-based, human; details: OVCAR8, 50 nM for 8 h, two weeks colony formation, relative to vehicle
Outline: as §2

murine lymphoma L5178Y = details: mouse lymphoma cells (L5178Y); cited from earlier work
[6] = tested on: A2780 human ovarian cancer cell lines; details: cited from earlier work

Row | SMILES | tumor burden ([1]; 0.5 mg/kg twice weekly) | IC50 (OVCAR3) | IC50 (MDA-MB-435) | IC50 (MDA-MB-231) | cytotoxic activity (OVCAR4 [2]) | cytotoxic activity (OVCAR8 [3]) | IC50 (OVCAR8 spheroids) | foci formation (OVCAR4 [4]) | foci formation (OVCAR8 [5]) | liver and organ gross morphology ([1]; 0.25 mg/kg in DMSO twice weekly for four weeks) | tumor burden ([1]; 0.25 mg/kg twice weekly for four weeks) | cytotoxic activity (murine lymphoma L5178Y) | growth of cells [6]
1 | CC(=O)O[C@H]1C(=O)[C@@]2(C)[C@H]([C@H](OC(=O)c3ccccc3)[C@]3(O)C[C@H](OC(=O)[C@H](O)[C@@H](NC(=O)c4ccccc4)c4ccccc4)C(C)=C1C3(C)C)[C@]1(OC(C)=O)CO[C@@H]1C[C@@H]2O [taxol, paclitaxel, reference compound] | reduced |  |  |  |  |  |  |  |  |  |  |  | 
2 | CC(O)[C@@]12SS[C@]3(C(=O)N1C)[C@@H](O)C1([C@@]45c6ccccc6N[C@@H]4N4C(=O)[C@]6(C(C)O)SS[C@]4(C(=O)N6C)[C@H]5O)c4ccccc4N[C@@H]1N3C2=O (stereo partly shown) [verticillin D] |  | 34.2 nM | 35.3 nM | 12.2 nM | nanomolar cytotoxic activity | nanomolar cytotoxic activity | 1170 nM | completely abrogated foci formation | completely abrogated foci formation | gross morphological liver damage and fused organs | reduced | moderate cytotoxic activity | inhibit the growth

From publication PMC10405366 (Molecular pharmaceutics, 2023)
